Assay results from ChEMBL document CHEMBL3352437, “Novel 3,5-bis(arylidene)-4-oxo-1-piperidinyl dimers: structure-activity relationships and potent antileukemic and antilymphoma cytotoxicity” (Eur J Med Chem, 2014).

How the values were obtained:
L1210 = experiment: Antiproliferative activity against mouse L1210 cells after 72 hrs by coulter counting analysis; type: functional, cell-based; settings: L1210, 72 h
LAPC4 = experiment: Cytotoxicity against human LAPC4 cells assessed as dead cells at 1 uM after 24 hrs; type: functional
How it was run: (§1)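 Dienones added as DMSO solutions to cells in RPMI medium and incubated 24 h at 37°C. Cytotoxicity was scored as cell-membrane disruption by propidium iodide staining and expressed as percentage of dead cells, averaged over three independent experiments.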

CCRF-CEM [1] = experiment: Antiproliferative activity against human CEM cells after 72 hrs by coulter counting analysis; type: functional, cell-based
How it was run: (§2)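 Cells exposed to a range of concentrations in RPMI 1640 at 37°C for 72 h. Surviving cells counted by Coulter counter. IC50 taken from concentration-response curves, mean ± SD of at least three independent experiments.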

DU-145 = experiment: Cytotoxicity against human DU145 cells assessed as dead cells at 1 uM after 24 hrs; type: functional; how it was run: as §1
[2] = Cytotoxicity against human NALM6 cells assessed as dead cells at 1 uM after 24 hrs; type: functional, NALM-6; how it was run: as §1
Raji = experiment: Cytotoxicity against human Raji cells assessed as dead cells at 1 uM after 24 hrs; type: functional; how it was run: as §1
[3] = Cytotoxicity against human SupT1 cells assessed as dead cells at 1 uM after 24 hrs; type: functional, SUP-T1; how it was run: as §1
YT = experiment: Cytotoxicity against human YT cells assessed as dead cells at 1 uM after 24 hrs; type: functional; how it was run: as §1
HS27 = experiment: Cytotoxicity against human HS27 cells assessed as dead cells at 1 uM after 24 hrs; type: cell-based; settings: hs27, 24 h
How it was run: (§3)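 Compounds added from DMSO solutions to cells in medium (RPMI; DMEM for Hs-27 fibroblasts) and incubated 24 h at 37°C. Membrane disruption scored by propidium iodide uptake. Result is percentage of dead cells, average of three independent experiments.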

RPMI-8226 = experiment: Ratio of melphalan IC50 to compound IC50 for human RPMI8226 cells; type: functional; settings: pooled result: one value given for 3 cell lines, strains, targets or settings
[4] = Cytotoxicity against human HuT-102 cells assessed as dead cells at 1 uM after 24 hrs; type: functional; how it was run: as §1
[5] = Antileukemic activity against human RPMI8226 cells assessed as inhibition of tumor growth after 24 hrs; type: functional, cell-based; settings: rpmi-8226
KM12 = experiment: Cytotoxicity against human KM12 cells assessed as inhibition of tumor growth after 24 hrs; type: functional, cell-based; settings: KM12, 24 h
EL4 = experiment: Cytotoxicity against mouse EL4 cells assessed as dead cells at 1 uM after 24 hrs; type: functional; how it was run: as §1
SW-620 = experiment: Cytotoxicity against human SW620 cells assessed as inhibition of tumor growth after 24 hrs; type: functional, cell-based; settings: SW-620, 24 h
[6] = Antiproliferative activity against human Molt4/C8 cells after 72 hrs by coulter counting analysis; type: functional, cell-based; settings: MOLT-4, 72 h; how it was run: as §2
COLO 205 [7] = experiment: Ratio of 5-fluorouracil IC50 to compound IC50 for human COLO205 cells; type: functional; settings: pooled result: one value given for 5 cell lines, strains, targets or settings
K562 = experiment: Antileukemic activity against human K562 cells assessed as inhibition of tumor growth after 24 hrs; type: functional, cell-based; settings: K562, 24 h
Ramos = experiment: Cytotoxicity against human Ramos cells assessed as dead cells at 1 uM after 24 hrs; type: functional; how it was run: as §1
Jurkat = experiment: Cytotoxicity against human Jurkat cells assessed as dead cells at 1 uM after 24 hrs; type: functional; how it was run: as §1
[8] = Cytotoxicity against human MDA231 cells assessed as dead cells at 1 uM after 24 hrs; type: functional, MDA-MB-231; how it was run: as §1
[9] = Cytotoxicity against human NCI60 cells assessed as inhibition of tumor growth after 24 hrs; type: functional, cell-based; settings: NCI60, 24 h
MOLT-4 [10] = experiment: Ratio of melphalan IC50 to compound IC50 for human Molt4/C8 cells; type: functional; settings: pooled result: one value given for 4 cell lines, strains, targets or settings
[11] = Cytotoxicity against human MCF10A cells assessed as dead cells at 1 uM after 24 hrs; type: cell-based; settings: mcf-10a; how it was run: as §3
HeLa = experiment: Antiproliferative activity against human HeLa cells after 72 hrs by coulter counting analysis; type: functional, cell-based; how it was run: as §2
HL-60(TB) = experiment: Antileukemic activity against human HL-60(TB) cells assessed as inhibition of tumor growth after 24 hrs; type: functional, cell-based; settings: HL-60, 24 h
MCF7 = experiment: Cytotoxicity against human MCF7 cells assessed as dead cells at 1 uM after 24 hrs; type: functional; how it was run: as §1
BJAB = experiment: Cytotoxicity against human BJAB cells assessed as dead cells at 1 uM after 24 hrs; type: functional; how it was run: as §1
CCRF-CEM [12] = experiment: Cytotoxicity against human CEM cells assessed as dead cells at 1 uM after 24 hrs; type: functional; how it was run: as §1
SR = experiment: Antileukemic activity against human SR cells assessed as inhibition of tumor growth after 24 hrs; type: functional, cell-based
HCC 2998 = experiment: Cytotoxicity against human HCC2998 cells assessed as inhibition of tumor growth after 24 hrs; type: functional, cell-based; settings: HCC 2998, 24 h
MOLT-4 [13] = experiment: Ratio of curcumin IC50 to compound IC50 for human Molt4/C8 cells; type: functional; settings: pooled result: one value given for 4 cell lines, strains, targets or settings
[14] = Cytotoxicity against human HCT15 cells assessed as inhibition of tumor growth after 24 hrs; type: functional, cell-based; settings: HCT-15, 24 h
COLO 205 [15] = experiment: Cytotoxicity against human COLO205 cells assessed as inhibition of tumor growth after 24 hrs; type: functional, cell-based; settings: COLO 205, 24 h
HCC70 = experiment: Cytotoxicity against human HCC70 cells assessed as dead cells at 1 uM after 24 hrs; type: functional; how it was run: as §1
[16] = Cytotoxicity against human 22Rvl cells assessed as dead cells at 1 uM after 24 hrs; type: functional; how it was run: as §1
[17] = Cytotoxicity against human MOLT3 cells assessed as dead cells at 1 uM after 24 hrs; type: functional, MOLT-3; how it was run: as §1

COc1cc(/C=C2\CN(C(=O)C(=O)N3C/C(=C\c4cc(OC)c(OC)c(OC)c4)C(=O)/C(=C/c4cc(OC)c(OC)c(OC)c4)C3)C/C(=C\c3cc(OC)c(OC)c(OC)c3)C2=O)cc(OC)c1OC
IC50 (L1210): 182 nM | Activity (LAPC4): 9.7% | IC50 (CCRF-CEM [1]): 325 nM | Activity (DU-145): 41.3% | Activity [2]: 67.6% | Activity (Raji): 55.7% | Activity [3]: 38.2% | Activity (YT): 13% | Activity (HS27): 15.4% | Ratio IC50 (RPMI-8226): 1418 | Activity [4]: 50.5% | IC50 [5]: 20 nM | IC50 (KM12): 60 nM | Activity (EL4): 33.8% | IC50 (SW-620): 30 nM | IC50 [6]: 47 nM | Ratio IC50 (COLO 205 [7]): 121 | IC50 (K562): 30 nM | Activity (Ramos): 65.1% | Activity (Jurkat): 78.7% | Activity [8]: 4.7% | IC50 [9]: 60 nM | Ratio IC50 (MOLT-4 [10]): 13.5 | Activity [11]: 7.6% | IC50 (HeLa): 246 nM | IC50 (HL-60(TB)): 70 nM | Activity (MCF7): 43.2% | Activity (BJAB): 60.9% | Activity (CCRF-CEM [12]): 84.1% | IC50 (SR): 20 nM | IC50 (HCC 2998): 100 nM | Ratio IC50 (MOLT-4 [13]): 63.8 | IC50 [14]: 70 nM | IC50 (COLO 205 [15]): 70 nM | Activity (HCC70): 7.3% | Activity [16]: 3.4% | Activity [17]: 30.3%
